# Reference: ChEMBL document CHEMBL3393058 (Eur J Med Chem, 2014)
# Calls of active or inactive are those of the source. The calls are words filed in the database; no cut-off is given here.
# Experiments:
# [1] = target: T1, Protein tyrosine phosphatase type IVA 3 (Homo sapiens, UniProt O75365); test: Inhibition of PRL3 (unknown origin) using DiFMUP as fluorogenic phosphate substrate assessed as DiFMUP dephosphorylation
# Homo sapiens [2] = species on record: Homo sapiens; test: Selectivity index, 1 - (inhibition of PRL3/inhibition of TCPTP) at 50 uM
# [3] = target: T2, Protein tyrosine phosphatase type IVA 2 (Homo sapiens, UniProt Q12974); test: Inhibition of PRL2 (unknown origin) using DiFMUP as fluorogenic phosphate substrate assessed as DiFMUP dephosphorylation
# T2 sequence (Q12974 whole entry): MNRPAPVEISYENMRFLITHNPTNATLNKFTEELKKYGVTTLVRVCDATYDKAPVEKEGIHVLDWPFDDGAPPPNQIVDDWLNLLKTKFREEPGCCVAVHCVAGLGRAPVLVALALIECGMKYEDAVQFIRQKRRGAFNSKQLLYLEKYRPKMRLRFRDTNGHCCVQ
# [4] = target: T3, Protein tyrosine phosphatase type IVA 1 (Homo sapiens, UniProt Q93096); test: Inhibition of PRL1 (unknown origin) using DiFMUP as fluorogenic phosphate substrate assessed as DiFMUP dephosphorylation
# T3 sequence (Q93096 whole entry): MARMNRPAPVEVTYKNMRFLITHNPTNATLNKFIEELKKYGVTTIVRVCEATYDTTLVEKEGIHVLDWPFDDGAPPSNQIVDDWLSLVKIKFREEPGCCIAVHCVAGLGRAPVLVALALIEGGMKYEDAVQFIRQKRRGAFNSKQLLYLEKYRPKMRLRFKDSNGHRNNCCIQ
# Homo sapiens [5] = species on record: Homo sapiens; test: Selectivity index, 1 - (inhibition of PRL3/inhibition of VHR) at 50 uM
# HEK293 [6] = test: Cytotoxicity against human HEK293 cells expressing human PRL-3 at 50 to 75 uM after 16 hrs by MTT assay; assay type: cell-based; conditions: hek293, 16 h
# Outline: (§1)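 Tetracycline-induced stable HEK293 Flp-In T-REx lines (PRL-1, PRL-2, PRL-3 or empty vector) were seeded at 10000 cells/well. After 24 h, compound or DMSO was added for 16 h. MTT was then added in fresh medium for 4 h at 37 °C, formazan dissolved in DMSO, and A570 read. Data were normalized to DMSO vehicle, run in triplicate in ≥2 independent experiments, with two-sided t-test versus vehicle.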
# [7] = Solubility in buffer assessed as light scattering; assay type: physicochemical
# Outline: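 Light scattering of compounds in phosphatase assay buffer was measured by nephelometry against a buffer blank, across the concentration range used for IC50 determination.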
# HEK293 [8] = test: Cytotoxicity against human HEK293 cells expressing human PRL-1 at 50 to 75 uM after 16 hrs by MTT assay; assay type: cell-based; conditions: hek293, 16 h; outline: as §1
# Homo sapiens [9] = species on record: Homo sapiens; test: Selectivity index, 1 - (inhibition of PRL3/inhibition of PTP1B) at 50 uM
# HEK293 [10] = test: Cytotoxicity against human HEK293 cells expressing human PRL-2 at 50 to 75 uM after 16 hrs by MTT assay; assay type: cell-based; conditions: hek293, 16 h; outline: as §1
# [11] = target: T1, Protein tyrosine phosphatase type IVA 3; conditions: HEK293, 75 uM
# HEK293 [12] = test: Cytotoxicity against human HEK293 cells expressing empty vector at 75 uM after 16 hrs by MTT assay; assay type: cell-based; conditions: hek293, 16 h; outline: as §1
# [13] = Drug localization in inner membrane compartments of HEK293 cells transfected with mKate-PRL-3 at 50 uM incubated for 30 mins by confocal microscopy; assay type: ADME; conditions: human, hek293, 0.5 h
# Outline: (§2)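 HEK293 cells were transfected with 0.1 μg mKate-PRL-3 18 h before imaging. Confocal imaging used a 63× oil objective, with mKate excited at 561 nm and compound at 405 nm.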
# [14] = Drug localization in plasma membrane of HEK293 cells transfected with mKate-PRL-3 at 50 uM incubated for 30 mins by confocal microscopy; assay type: ADME; conditions: human, hek293, 0.5 h; outline: as §2
# HEK293 [15] = test: Effect on cell proliferation of human HEK293 cells expressing human PRL-3 at 50 uM after 1 to 9 days by MTT assay; assay type: functional, cell-based
# Outline: (§3)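 Stable HEK293 lines (PRL-3 or empty vector) were seeded at 1500 cells/well in tetracycline-containing growth medium. Compound or DMSO vehicle was added immediately after seeding. On each indicated day, MTT was added for 4 h at 37 °C, formazan dissolved in DMSO, and absorbance read at 570 nm, in triplicate.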
# [16] = target: T1, Protein tyrosine phosphatase type IVA 3; conditions: HEK293, 12 uM
# HEK293 [17] = test: Effect on cell proliferation of human HEK293 cells expressing empty vector at 50 uM after 1 to 9 days by MTT assay; assay type: cell-based; conditions: hek293, 50 µM; outline: as §3
# [18] = target: T4, Protein tyrosine phosphatase type IVA 1 (Homo sapiens) (UniProt Q93096); conditions: HEK293, 50 uM
# T4 sequence (whole entry): T3 sequence (Q93096 whole entry)
# [19] = target: T1, Protein tyrosine phosphatase type IVA 3; conditions: HEK293, 12 uM; remark: listed apart in the source
# [20] = target: T5, Protein tyrosine phosphatase type IVA 2 (Homo sapiens) (UniProt Q12974); conditions: HEK293, 50 uM
# T5 sequence (whole entry): T2 sequence (Q12974 whole entry)
# [21] = target: T1, Protein tyrosine phosphatase type IVA 3; conditions: HEK293, 25 uM
# [22] = target: T1, Protein tyrosine phosphatase type IVA 3; conditions: HEK293, 35 uM
# [23] = target: T1, Protein tyrosine phosphatase type IVA 3; conditions: HEK293, 50 uM
# [24] = target: T1, Protein tyrosine phosphatase type IVA 3; conditions: HEK293, 50 uM; remark: listed apart in the source
# HEK293 [25] = test: Inhibition of cell proliferation of human HEK293 cells expressing human PRL-3 at 20 uM after 1 to 9 days by MTT assay; assay type: functional, cell-based; outline: as §3
# HEK293 [26] = test: Inhibition of cell proliferation of human HEK293 cells expressing empty vector at 20 uM after 1 to 9 days by MTT assay; assay type: cell-based; conditions: hek293, 20 µM; outline: as §3
# T1 sequence (O75365 whole entry): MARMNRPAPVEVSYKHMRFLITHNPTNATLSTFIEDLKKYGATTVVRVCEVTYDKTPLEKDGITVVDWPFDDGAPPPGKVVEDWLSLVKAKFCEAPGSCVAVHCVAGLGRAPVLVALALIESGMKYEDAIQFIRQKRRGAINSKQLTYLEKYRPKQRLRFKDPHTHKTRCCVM
Structure (SMILES),solubility [7],solubility kinetic [7] [µM],IC50 ([1]; read-out: IC50) [µM],Selectivity index (Homo sapiens [2]),Selectivity index (Homo sapiens [5]),Activity (HEK293 [6]),Activity (HEK293 [8]),Selectivity index (Homo sapiens [9]),Activity (HEK293 [10]),also measured
CCOC(=O)/C(C#N)=C/c1cc(Br)c(O)c(Br)c1,soluble,–,109,0.24,0.44,Toxic,Toxic,0.48,Toxic,IC50 ([3]; read-out: IC50): 109 µM; IC50 ([4]; read-out: IC50): 89.1 µM
O=C1NC(=S)S/C1=C/c1ccc(-c2ccccc2C(=O)O)o1,–,335,53,0.22,0.54,Non-toxic,–,0.34,–,inhibition [11]: inactive
COC(=O)/C(C#N)=C/c1ccc(O)c(Br)c1,–,–,–,–,–,–,–,–,–,Drug uptake [13]: Active; Drug uptake [14]: Active
O=C(O)c1ccc[n+]2c([O-])c(-c3ccccc3)sc12,soluble,–,–,0.1,0.25,Non-toxic,Non-toxic,0.25,Non-toxic,–
C=CCOC(=O)/C(C#N)=C/c1ccc(OC)cc1,–,–,–,–,–,–,–,–,–,IC50 [1]: Not Active; IC50 [3]: Not Active; IC50 [4]: Not Active
Nc1c[nH]c(=O)c2cc(-c3ccccc3)sc12,soluble,–,–,–,–,Non-toxic,Non-toxic,–,Non-toxic,inhibition (HEK293 [25]): Active; Activity (HEK293 [26]): Toxic
COc1cc(/C=C(\C#N)C(=O)OC(C)C)cc(Br)c1O,–,144,69.4,-0.29,0.24,Non-toxic,Non-toxic,0.08,Non-toxic,IC50 ([3]; read-out: IC50): 69.4 µM; IC50 ([4]; read-out: IC50): 56.7 µM

# Further lines, with some results ahead:
solubility [7],solubility kinetic [7] [µM],Structure (SMILES),IC50 ([1]; read-out: IC50) [µM],Selectivity index (Homo sapiens [2]),Selectivity index (Homo sapiens [5]),Activity (HEK293 [6]),Activity (HEK293 [8]),Selectivity index (Homo sapiens [9]),Activity (HEK293 [10]),also measured
–,311,C=CCOC(=O)/C(C#N)=C/c1ccc(O)c(Br)c1,–,–,–,Non-toxic,Non-toxic,–,Non-toxic,Activity (HEK293 [12]): Toxic
–,138,C=CCOC(=O)/C(C#N)=C/c1cc(Br)c(O)c(OC)c1,–,–,–,Non-toxic,Non-toxic,–,Non-toxic,Activity (HEK293 [15]): inactive; inhibition [16]: inactive; Activity (HEK293 [17]): Non-toxic; inhibition [18]: Active; Drug uptake [13]: Not Active; inhibition [11]: Active; inhibition [19]: inactive; inhibition [20]: Active; inhibition [21]: Active; Drug uptake [14]: Active; inhibition [22]: Active; inhibition [23]: Active; inhibition [24]: Active
